From ChEMBL document CHEMBL1143707, “7-Arylpiperazinylalkyl and 7-tetrahydroisoquinolinylalkyl derivatives of 8-alkoxy-purine-2,6-dione and some of their purine-2,6,8-trione analogs as 5-HT(1A), 5-HT(2A), and 5-HT(7) serotonin receptor ligands” (Bioorg Med Chem, 2007)

Columns and labels:
Format in all cases: functional
Mus musculus [1] = assay: Decrease in body temperature in Swiss Albino mouse at 5 mg/kg, sc after 60 mins relative control; details: route subcutaneous
Procedure, shortened: (§1)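 Male Albino Swiss mice (24-28 g); drug dissolved in saline, injected sc at 10 mL/kg. Rectal temperature recorded with a thermometer at 30 and 60 min after injection. Result expressed as change (Δt) from basal temperature taken at the start of the experiment; n = 8 per group; mean ± SEM versus vehicle.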

Mus musculus [2] = assay: Effect on compound induced hypothermia in Swiss Albino mouse at 5 mg/kg in presence of 0.1 mg/kg WAY 100635 after 60 mins relative to control
Procedure, shortened: (§2)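 Male Albino Swiss mice. WAY 100635 (0.1 mg/kg sc, in distilled water) given 15 min before the agonist (5 mg/kg sc, in saline). Rectal temperature recorded 30 and 60 min after agonist and expressed as Δt from basal; n = 8 per group; compared with vehicle + agonist group.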

Mus musculus [3] = assay: Effect on compound induced hypothermia in Swiss Albino mouse at 5 mg/kg, sc in presence of 0.1 mg/kg WAY 100635 after 30 mins relative to control; procedure, shortened: as §2
Mus musculus [4] = assay: Decrease in body temperature in Swiss Albino mouse at 5 mg/kg, sc after 30 mins relative control; details: route subcutaneous; procedure, shortened: as §1

SMILES: CCCN(CCC)C1CCc2cccc(O)c2C1 (centres undefined) [8-OH-DPAT]
- Activity (Mus musculus [1]): -0.7 °C
- Activity (Mus musculus [2]): 0.1 °C
- Activity (Mus musculus [3]): -0.1 °C
- Activity (Mus musculus [4]): -1 °C
